Test results reported in ChEMBL document CHEMBL4371044, “Celastrol Promotes Weight Loss in Diet-Induced Obesity by Inhibiting the Protein Tyrosine Phosphatases PTP1B and TCPTP in the Hypothalamus” (J Med Chem, 2018).
Calls of active or inactive are those of the source. No cut-off for these calls is given here.

How the values were obtained:
Mus musculus [1] = assay: Antiobesity activity in high fat diet-induced obese Ptpn2fl/fl null C57BL/6 mouse assessed as reduction in body weight at 100 ug/kg, ip for 10 consecutive days; assay type: functional, organism-based
How it was run: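 Male Ptpn1fl/fl, Ptpn2fl/fl or double-floxed mice: chow 8 weeks, then high-fat diet (45% energy from fat) 12 weeks. Bilateral intra-ARC stereotaxic injection of rAAV-CMV-Cre-GFP or rAAV-CMV-GFP, 100 nL/side. After 2 weeks recovery, vehicle or 100 μg/kg ip daily at 6 pm for 10 days; body weight tracked; two-way repeated-measures ANOVA with Tukey test; means ± SEM.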

[2] = target: T1, Tyrosine-protein phosphatase non-receptor type 1 (Homo sapiens) (UniProt P18031); assay: (§1) Inhibition of human N-terminal His6-tagged PTP1B catalytic domain (1 to 393 residues) expressed in Escherichia coli strain Rosetta2 (DE3) using DiFMUP as substrate preincubated for 10 mins followed by substrate addition and measured after 10 mins in presence of 0.05% Tween20 by fluorescence assay
T1 sequence (whole entry): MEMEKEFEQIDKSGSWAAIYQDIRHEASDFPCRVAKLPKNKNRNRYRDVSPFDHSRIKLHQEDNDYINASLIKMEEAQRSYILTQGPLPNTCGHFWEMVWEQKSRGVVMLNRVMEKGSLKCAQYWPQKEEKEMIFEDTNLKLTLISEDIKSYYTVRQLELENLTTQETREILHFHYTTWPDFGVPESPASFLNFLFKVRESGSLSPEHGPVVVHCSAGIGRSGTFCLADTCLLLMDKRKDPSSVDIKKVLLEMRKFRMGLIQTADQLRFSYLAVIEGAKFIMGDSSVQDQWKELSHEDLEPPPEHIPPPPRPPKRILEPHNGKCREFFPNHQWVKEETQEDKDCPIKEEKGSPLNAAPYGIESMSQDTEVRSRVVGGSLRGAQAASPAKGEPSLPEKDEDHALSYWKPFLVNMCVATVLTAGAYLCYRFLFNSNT
How it was run: (§2)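 DiFMUP IC50 assay (1 nM enzyme, 10 min preincubation, substrate at Km, 37 °C, ex 358/em 455 nm), repeated as an aggregation check under three altered conditions: 10-fold enzyme (10 nM), 0.05% Tween 20, or 0.1 mg/mL BSA in buffer.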

[3] = target: Tyrosine-protein phosphatase non-receptor type 6 (Homo sapiens, UniProt P29350); assay: Inhibition of human SHP1 (245 to 521 residues) expressed in Escherichia coli strain BL21(DE3) using DiFMUP as substrate preincubated for 10 mins followed by substrate addition and measured after 10 mins by fluorescence assay
Tyrosine-protein phosphatase non-receptor type 6, sequence (P29350 whole entry, the tested form may be a part): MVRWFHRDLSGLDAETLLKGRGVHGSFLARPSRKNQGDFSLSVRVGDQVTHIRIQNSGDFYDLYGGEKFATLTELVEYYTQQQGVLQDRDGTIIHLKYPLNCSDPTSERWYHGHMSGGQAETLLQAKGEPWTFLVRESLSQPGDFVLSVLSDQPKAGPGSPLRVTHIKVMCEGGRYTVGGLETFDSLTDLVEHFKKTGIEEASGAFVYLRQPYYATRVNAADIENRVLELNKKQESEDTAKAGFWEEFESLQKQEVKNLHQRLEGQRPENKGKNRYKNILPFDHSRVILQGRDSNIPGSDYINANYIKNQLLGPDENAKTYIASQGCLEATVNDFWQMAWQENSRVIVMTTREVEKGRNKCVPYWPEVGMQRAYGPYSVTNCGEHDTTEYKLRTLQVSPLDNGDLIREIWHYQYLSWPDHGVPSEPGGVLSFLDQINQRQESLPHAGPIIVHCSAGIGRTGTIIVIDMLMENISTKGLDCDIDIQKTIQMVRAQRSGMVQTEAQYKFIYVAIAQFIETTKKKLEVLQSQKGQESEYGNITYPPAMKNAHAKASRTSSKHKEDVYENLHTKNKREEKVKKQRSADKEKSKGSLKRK
How it was run: (§3)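 Selectivity panel on enzymes expressed in E. coli BL21(DE3), purified by nickel affinity then size exclusion. DiFMUP fluorescence assay run as for PTP1B/TCPTP, with per-enzyme conditions in a supplementary table; nonlinear regression for IC50; three independent experiments.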

[4] = target: T2, Tyrosine-protein phosphatase non-receptor type 11 (Homo sapiens, UniProt Q06124); assay: Inhibition of human SHP2 (246 to 527 residues) expressed in Escherichia coli strain BL21(DE3) using DiFMUP as substrate preincubated for 10 mins followed by substrate addition and measured after 10 mins by fluorescence assay; how it was run: as §3
T2 sequence (Q06124 whole entry): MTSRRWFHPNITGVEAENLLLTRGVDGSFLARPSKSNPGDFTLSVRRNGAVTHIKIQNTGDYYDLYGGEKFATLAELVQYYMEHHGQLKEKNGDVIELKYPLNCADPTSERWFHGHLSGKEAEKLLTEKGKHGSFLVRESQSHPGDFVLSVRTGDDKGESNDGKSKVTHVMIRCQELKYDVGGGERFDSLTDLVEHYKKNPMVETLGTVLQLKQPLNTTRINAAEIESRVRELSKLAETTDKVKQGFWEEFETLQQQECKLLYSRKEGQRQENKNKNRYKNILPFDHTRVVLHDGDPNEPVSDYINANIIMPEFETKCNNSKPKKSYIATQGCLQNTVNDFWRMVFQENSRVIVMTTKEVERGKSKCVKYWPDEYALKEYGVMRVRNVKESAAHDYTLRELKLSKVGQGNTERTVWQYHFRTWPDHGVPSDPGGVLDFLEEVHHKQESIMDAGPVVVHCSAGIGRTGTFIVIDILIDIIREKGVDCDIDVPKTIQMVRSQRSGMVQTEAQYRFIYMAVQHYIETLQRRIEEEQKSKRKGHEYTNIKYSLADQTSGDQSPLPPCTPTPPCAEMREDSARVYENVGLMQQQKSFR

[5] = Inhibition of mouse LMPTP-A (1 to 158 residues) expressed in Escherichia coli strain BL21(DE3) using DiFMUP as substrate preincubated for 10 mins followed by substrate addition and measured after 10 mins by fluorescence assay; how it was run: as §3
Mus musculus [6] = assay: Antiobesity activity in high fat diet-induced obese Ptpn1fl/fl null C57BL/6 mouse treated with rAAV-CMV-Cre-GFP for deletion of PTP1B and TCPTP assessed as reduction in body weight at 100 ug/kg, ip for 10 consecutive days; assay type: functional, organism-based
[7] = target: T1, Tyrosine-protein phosphatase non-receptor type 1 (Homo sapiens); assay: Covalent binding to human N-terminal His6-tagged PTP1B catalytic domain (1 to 298 residues) expressed in Escherichia coli strain Rosetta2 (DE3) by mass spectrometry
How it was run: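 PTP1B at 2 mg/mL incubated 30 min with or without compound (1:5, 2% DMSO) in 50 mM Tris-HCl pH 7.5, 75 mM NaCl; C4 ZipTip cleanup; MALDI-TOF in CHCA matrix.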

[8] = target: T1, Tyrosine-protein phosphatase non-receptor type 1 (Homo sapiens); assay: as §1, with “10 fold higher enzyme concentration” for “0.05% Tween20”; how it was run: as §2
[9] = target: T3, Tyrosine-protein phosphatase non-receptor type 2 (Homo sapiens) (UniProt P17706); assay: Inhibition of human N-terminal His6-tagged TCPTP catalytic domain (1 to 296 residues) expressed in Escherichia coli strain Rosetta2 (DE3) by NMR spectroscopy
T3 sequence (whole entry): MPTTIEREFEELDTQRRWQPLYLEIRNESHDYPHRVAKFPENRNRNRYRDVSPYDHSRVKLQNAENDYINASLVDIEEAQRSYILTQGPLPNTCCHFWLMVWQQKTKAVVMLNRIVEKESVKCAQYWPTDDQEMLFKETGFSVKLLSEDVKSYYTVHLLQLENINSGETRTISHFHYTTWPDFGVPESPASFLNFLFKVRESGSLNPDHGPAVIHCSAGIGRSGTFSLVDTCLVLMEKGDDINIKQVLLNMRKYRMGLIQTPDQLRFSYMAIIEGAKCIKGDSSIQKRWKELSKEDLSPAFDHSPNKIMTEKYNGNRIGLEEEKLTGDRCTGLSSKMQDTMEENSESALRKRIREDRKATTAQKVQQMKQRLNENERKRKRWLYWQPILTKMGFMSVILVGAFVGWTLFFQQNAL

## CC1=C(O)C(=O)C=C2C1=CC=C1[C@@]2(C)CC[C@@]2(C)[C@@H]3C[C@](C)(C(=O)O)CC[C@]3(C)CC[C@]12C [CELASTROL]
Mus musculus [1]
  Activity: Active
[2]
  inhibition: Active
[3]
  IC50: 3.1 µM
[4]
  IC50: 4.1 µM
[5]
  IC50: 95.3 µM
Mus musculus [6]
  Activity: inactive
[7]
  Activity: inactive
[8]
  inhibition: Active
[9]
  Activity: Active
